Reference: ChEMBL document CHEMBL5329183, “Naphthylthiazoles: a class of broad-spectrum antifungals” (RSC Med Chem, 2023)
≈ marks a conversion by molar mass, not a printed value.

Columns and labels:
Escherichia coli [1] = experiment: Antibacterial activity against Escherichia coli JW55031 harboring tolC mutant assessed as inhibition of bacterial growth; assay type: functional
Escherichia coli [2] = experiment: Antibacterial activity against wild type Escherichia coli BW25113 assessed as inhibition of bacterial growth; assay type: functional
Candida albicans [3] = experiment: Antifungal activity against Candida albicans ATCC 10231 assessed as inhibition of fungal growth incubated for 24 hrs by broth microdilution method; assay type: functional
Summary of the method: (§1)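 Broth microdilution per CLSI guidelines against clinical isolates, incubated at 35 °C for 24 h (Candida, Aspergillus) or 48 h (Cryptococcus). MIC was the lowest concentration giving 50% growth inhibition.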

Candida albicans [4] = experiment: Antifungal activity against Candida albicans NR 29448 assessed as inhibition of fungal growth incubated for 24 hrs by broth microdilution method; assay type: functional
Summary of the method: (§2)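 Clinical isolate; CLSI broth microdilution over a range of concentrations (media listed: RPMI 1640, MOPS, YPD). MIC taken as lowest concentration giving 50% growth inhibition after 24 h at 35 °C.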

[Candida] auris [5] = Antifungal activity against Candida auris 381 assessed as inhibition of fungal growth incubated for 24 hrs by broth microdilution method; assay type: functional; conditions: Candidozyma auris; summary of the method: as §2
[Candida] auris [6] = Antifungal activity against Candida auris 382 assessed as inhibition of fungal growth incubated for 24 hrs by broth microdilution method; assay type: functional; conditions: Candidozyma auris; summary of the method: as §2
Candida parapsilosis = experiment: Antifungal activity against Candida parapsilosis ATCC 22019 assessed as inhibition of fungal growth incubated for 24 hrs by broth microdilution method; assay type: functional; conditions: Lodderomyces parapsilosis; summary of the method: as §2
Pichia kudriavzevii [7] = experiment: Antifungal activity against Candida krusei CAB 396420 assessed as inhibition of fungal growth incubated for 24 hrs by broth microdilution method; assay type: functional; summary of the method: as §1
Pichia kudriavzevii [8] = experiment: Antifungal activity against Candida krusei ATCC 34135 assessed as inhibition of fungal growth incubated for 24 hrs by broth microdilution method; assay type: functional; summary of the method: as §1
Aspergillus fumigatus [9] = experiment: Antifungal activity against Aspergillus fumigatus NR 35303 assessed as inhibition of fungal growth incubated for 24 hrs by broth microdilution method; assay type: functional; summary of the method: as §1
Aspergillus fumigatus [10] = experiment: Antifungal activity against Aspergillus fumigatus NR 35304 assessed as inhibition of fungal growth incubated for 24 hrs by broth microdilution method; assay type: functional; summary of the method: as §1
Cryptococcus neoformans [11] = experiment: Antifungal activity against Cryptococcus neoformans NR 41298 assessed as inhibition of fungal growth incubated for 48 hrs by broth microdilution method; assay type: functional
Summary of the method: (§3)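 Clinical isolate; CLSI broth microdilution over a range of concentrations (media listed: RPMI 1640, MOPS, YPD). MIC read as lowest concentration inhibiting growth by 50% after 48 h incubation at 35 °C.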

Cryptococcus neoformans [12] = experiment: Antifungal activity against Cryptococcus neoformans NR 48770 assessed as inhibition of fungal growth incubated for 48 hrs by broth microdilution method; assay type: functional; summary of the method: as §3
Cryptococcus neoformans [13] = experiment: Antifungal activity against Cryptococcus neoformans NR 48767 assessed as inhibition of fungal growth incubated for 48 hrs by broth microdilution method; assay type: functional; summary of the method: as §3
Cryptococcus neoformans [14] = experiment: Antifungal activity against Cryptococcus neoformans NR 48773 assessed as inhibition of fungal growth incubated for 48 hrs by broth microdilution method; assay type: functional; summary of the method: as §3
[15] = Antifungal activity against Cryptococcus gattii NR 43214 assessed as inhibition of fungal growth incubated for 48 hrs by broth microdilution method; assay type: functional, Cryptococcus gattii VGI; summary of the method: as §1
[16] = Antifungal activity against Cryptococcus gattii NR 43216 assessed as inhibition of fungal growth incubated for 48 hrs by broth microdilution method; assay type: functional, Cryptococcus gattii VGI; summary of the method: as §1
Vero = experiment: Cytotoxicity against African green monkey Vero cells assessed as inhibition of cell viability at 128 ug/ml incubated for 2 hrs by MTS assay; assay type: toxicity, cell-based; conditions: chlorocebus sabaeus, dose 128 µg/ml
Summary of the method: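 Vero cells were grown in MEM with 10% FBS, 1 mM sodium pyruvate and penicillin–streptomycin, then exposed to compounds for 2 h at 37 °C, 5% CO2, in triplicate. MTS was added for 3 h and OD490 read. Viability was expressed as % of DMSO-matched controls (mean ± SD).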

[17] = Selectivity ratio of CC50 for cytotoxicity against human Caco-2 cells to MIC for antifungal activity against Cryptococcus neoformans NR 41298; assay type: toxicity, cell-based
[18] = Selectivity ratio of CC50 for cytotoxicity against human Caco-2 cells to MIC for antifungal activity against Cryptococcus neoformans NR 41300; assay type: toxicity, cell-based
[19] = Selectivity ratio of CC50 for cytotoxicity against human Caco-2 cells to MIC for antifungal activity against Cryptococcus neoformans NR 41299; assay type: toxicity, cell-based
[20] = Selectivity ratio of CC50 for cytotoxicity against human Caco-2 cells to MIC for antifungal activity against Cryptococcus neoformans NR 48767; assay type: toxicity, cell-based
[21] = Selectivity ratio of CC50 for cytotoxicity against human Caco-2 cells to MIC for antifungal activity against Cryptococcus neoformans NR 48771; assay type: toxicity, cell-based
[22] = Selectivity ratio of CC50 for cytotoxicity against human Caco-2 cells to MIC for antifungal activity against Cryptococcus neoformans NR 48773; assay type: toxicity, cell-based
[23] = Selectivity ratio of CC50 for cytotoxicity against human Caco-2 cells to MIC for antifungal activity against Cryptococcus gattii NR 43210; assay type: toxicity, cell-based
[24] = Selectivity ratio of CC50 for cytotoxicity against human Caco-2 cells to MIC for antifungal activity against Cryptococcus gattii NR 43209; assay type: toxicity, cell-based
[25] = Selectivity ratio of CC50 for cytotoxicity against human Caco-2 cells to MIC for antifungal activity against Cryptococcus gattii NR 43213; assay type: toxicity, cell-based
[26] = Selectivity ratio of CC50 for cytotoxicity against human Caco-2 cells to MIC for antifungal activity against Cryptococcus gattii NR 43214; assay type: toxicity, cell-based
[27] = Selectivity ratio of CC50 for cytotoxicity against human Caco-2 cells to MIC for antifungal activity against Cryptococcus gattii NR 43216; assay type: toxicity, cell-based
[28] = Selectivity ratio of CC50 for cytotoxicity against African green monkey Vero cells to MIC for antifungal activity against Cryptococcus neoformans NR 48770; assay type: toxicity, cell-based
[29] = Selectivity ratio of CC50 for cytotoxicity against African green monkey Vero cells to MIC for antifungal activity against Cryptococcus neoformans NR 48767; assay type: toxicity, cell-based
[30] = Selectivity ratio of CC50 for cytotoxicity against African green monkey Vero cells to MIC for antifungal activity against Cryptococcus gattii NR 43210; assay type: toxicity, cell-based
[31] = Selectivity ratio of CC50 for cytotoxicity against African green monkey Vero cells to MIC for antifungal activity against Cryptococcus gattii NR 43214; assay type: toxicity, cell-based
[32] = Selectivity ratio of CC50 for cytotoxicity against African green monkey Vero cells to MIC for antifungal activity against Cryptococcus gattii NR 43216; assay type: toxicity, cell-based
[33] = Antibacterial activity against Lactobacillus casei HM334 assessed as inhibition of bacterial growth; assay type: toxicity; conditions: lacticaseibacillus casei
[34] = Antibacterial activity against Lactobacillus crispatus HM370 assessed as inhibition of bacterial growth; assay type: toxicity
Cryptococcus neoformans [35] = experiment: Antibiofilm activity against Cryptococcus neoformans NR 41300 assessed as inhibition of biofilm formation at 0.5xMIC measured after 48 hrs by crystal violet staining based analysis; assay type: functional
Summary of the method: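 Overnight C. neoformans was washed twice in PBS and adjusted to 105 cells per mL in RPMI. Cells were exposed to compound at 0.5 × MIC for 48 h at 35 °C. Biofilm was rinsed, dried, stained with 0.1% crystal violet, and the dye extracted with glacial acetic acid; OD595 readout.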

[36] = Apparent permeability of the compound measured after 4 hrs by PAMPA assay; assay type: ADME
Summary of the method: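 PAMPA: compound was placed in pH 6.5 donor buffer across a lipid-pretreated PVDF filter from pH 7.4 acceptor buffer, and incubated 4 h at ambient temperature. Donor and acceptor amounts at start and end were measured by UV absorbance to give apparent permeability.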

| Structure (SMILES) | MIC (Escherichia coli [1]) [µg/mL] | MIC (Escherichia coli [2]) [µg/mL] | MIC (Candida albicans [3]) [µg/mL] | MIC (Candida albicans [4]) [µg/mL] | MIC ([Candida] auris [5]) [µg/mL] | MIC ([Candida] auris [6]) [µg/mL] | MIC (Candida parapsilosis) [µg/mL] | MIC (Pichia kudriavzevii [7]) [µg/mL] | MIC (Pichia kudriavzevii [8]) [µg/mL] | MIC (Aspergillus fumigatus [9]) [µg/mL] | MIC (Aspergillus fumigatus [10]) [µg/mL] | MIC (Cryptococcus neoformans [11]) [µg/mL] | MIC (Cryptococcus neoformans [12]) [µg/mL] | MIC (Cryptococcus neoformans [13]) [µg/mL] | MIC (Cryptococcus neoformans [14]) [µg/mL] | MIC [15] [µg/mL] | MIC [16] [µg/mL] | Activity (Vero) | selectivity ratio [17] | selectivity ratio [18] | further results |
| --- | --- | --- | --- | --- | --- | --- | --- | --- | --- | --- | --- | --- | --- | --- | --- | --- | --- | --- | --- | --- | --- |
| Cc1nc(-c2ccc3ccccc3c2)sc1-c1nnc(N[C@@H]2CCCC[C@H]2N)o1 (relative stereo) | > 64 | > 64 | 4 (≈ 9.86 µM) | 4 (≈ 9.86 µM) | 2 (≈ 4.93 µM) | 2 (≈ 4.93 µM) | 1 (≈ 2.47 µM) | 1 (≈ 2.47 µM) | 1 (≈ 2.47 µM) | 4 (≈ 9.86 µM) | 4 (≈ 9.86 µM) | 1 (≈ 2.47 µM) | 1 (≈ 2.47 µM) | 2 (≈ 4.93 µM) | 2 (≈ 4.93 µM) | 1 (≈ 2.47 µM) | 2 (≈ 4.93 µM) | Non-Toxic | 64 | 64 | selectivity ratio [19]: 64; selectivity ratio [20]: 64; selectivity ratio [21]: 64; selectivity ratio [22]: 64; selectivity ratio [23]: 64; selectivity ratio [24]: 64; selectivity ratio [25]: 64; selectivity ratio [26]: 64; selectivity ratio [27]: 64; selectivity ratio [28]: 64; selectivity ratio [29]: 64; selectivity ratio [30]: 64; selectivity ratio [31]: 64; selectivity ratio [32]: 64; MIC [33]: > 128 µg/mL; MIC [34]: > 128 µg/mL; growth inhibition (GI) (Cryptococcus neoformans [35]): ~56%; Papp at 4 h [36]: 57.7 ×10⁻⁶ cm/s |
| Cc1nc(-c2ccc3ccccc3c2)sc1-c1nnc(N[C@@H]2CCCC[C@@H]2N)o1 (relative stereo) | > 64 | > 64 | 4 (≈ 9.86 µM) | 4 (≈ 9.86 µM) | 2 (≈ 4.93 µM) | 2 (≈ 4.93 µM) | 1 (≈ 2.47 µM) | 1 (≈ 2.47 µM) | 1 (≈ 2.47 µM) | 8 (≈ 19.7 µM) | 4 (≈ 9.86 µM) | 1 (≈ 2.47 µM) | 1 (≈ 2.47 µM) | 2 (≈ 4.93 µM) | 2 (≈ 4.93 µM) | 2 (≈ 4.93 µM) | 2 (≈ 4.93 µM) | Non-Toxic | 64 | 64 | selectivity ratio [19]: 64; selectivity ratio [20]: 64; selectivity ratio [21]: 64; selectivity ratio [22]: 64; selectivity ratio [23]: 64; selectivity ratio [24]: 64; selectivity ratio [25]: 64; selectivity ratio [26]: 64; selectivity ratio [27]: 64; selectivity ratio [28]: 64; selectivity ratio [29]: 64; selectivity ratio [30]: 64; selectivity ratio [31]: 64; selectivity ratio [32]: 64; MIC [33]: 128 µg/mL (≈ 316 µM); MIC [34]: > 128 µg/mL; growth inhibition (GI) (Cryptococcus neoformans [35]): ~53%; Papp at 4 h [36]: 26.3 ×10⁻⁶ cm/s |
